Results as given in ChEMBL document CHEMBL5154854, “Identification of a Vitamin-D Receptor Antagonist, MeTC7, which Inhibits the Growth of Xenograft and Transgenic Tumors In Vivo” (J Med Chem, 2022).

Biological target: T1, Vitamin D3 receptor (Homo sapiens) (UniProt P11473)
T1 sequence (whole entry): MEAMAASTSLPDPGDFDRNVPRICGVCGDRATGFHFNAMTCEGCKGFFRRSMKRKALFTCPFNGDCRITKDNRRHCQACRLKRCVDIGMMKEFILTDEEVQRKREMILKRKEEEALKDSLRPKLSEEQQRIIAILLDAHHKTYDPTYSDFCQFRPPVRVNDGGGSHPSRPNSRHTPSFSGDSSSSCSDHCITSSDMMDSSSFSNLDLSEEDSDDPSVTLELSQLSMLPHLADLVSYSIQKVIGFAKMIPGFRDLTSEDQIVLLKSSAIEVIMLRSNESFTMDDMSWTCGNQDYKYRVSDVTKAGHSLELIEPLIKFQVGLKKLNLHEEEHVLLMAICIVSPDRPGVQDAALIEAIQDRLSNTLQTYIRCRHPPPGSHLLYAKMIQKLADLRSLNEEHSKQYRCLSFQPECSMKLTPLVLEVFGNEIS
Experiment: Antagonist activity at VDR LBD (unknown origin) using Alexa Fluor 647-labeled SRC2-3 as substrate incubated for 2 hrs in presence of calcitriol by fluorescence polarization assay
How it was run: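 VDR-LBD (0.1 μM) with Alexa Fluor 647-labelled SRC2-3 (17.5 nM) and 10 nM 1,25(OH)2D3 in 25 mM PIPES, 50 mM NaCl, 0.01% NP-40, pH 6.75. Compounds were serially diluted 1:2 from 10 mM DMSO stocks and incubated 2 h. Polarization was read at 635/685 nm. Three independent experiments in quadruplicate; IC50 by variable-slope nonlinear regression.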

Activity: > 100 µM
SMILES: CC(C)CCC[C@@H](C)[C@H]1CC[C@H]2C3=CC=C4C[C@@H](O)CC[C@]4(C)[C@H]3CC[C@]12C
